Experimental data reported in ChEMBL document CHEMBL4043283, “Discovery and Preclinical Development of IIIM-290, an Orally Active Potent Cyclin-Dependent Kinase Inhibitor” (J Med Chem, 2018).
≈ marks a conversion by molar mass, not a printed value. Calls of active or inactive are those of the source. No cut-off for these calls is given here.

Assays:
[1] = test system: PC-3; test: Growth inhibition of human PC3 cells at 10 uM after 48 hrs by MTT assay relative to control; assay type: functional; conditions: PC-3, 48 h, read-out: GI
How it was run: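 Single-concentration primary screen at 10 μM by MTT assay. Cells were NCI-sourced cancer lines grown in appropriate medium at 37 °C, 95% humidity, 5% CO2. Growth inhibition is expressed relative to control.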

[2] = biological target: CDK2/Cyclin A2 (Homo sapiens, UniProt P24941); test: Inhibition of CDK2/cyclin A (unknown origin) using histone H1 as substrate after 30 mins in presence of [33P]-gamma-ATP by filter binding assay; assay type: protein-complex assay
[3] = biological target: CDK9/cyclin T1 (Homo sapiens, UniProt P50750); test: Inhibition of CDK9/cyclin T1 (unknown origin) using YSPTSPSYSPTSPSYSPTSPKKK as substrate after 30 mins in presence of [33P]-gamma-ATP by filter binding assay; assay type: protein-complex assay
[4] = test system: Caco-2; test: Growth inhibition of human Caco2 cells after 48 hrs by MTT assay; assay type: functional; conditions: Caco-2, 48 h
How it was run: (§1)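 Cancer cell lines sourced from the National Cancer Institute (USA). Cells kept in appropriate growth medium at 37 °C, 95% humidity, 5% CO2. Antiproliferation read by tetrazolium (MTT) assay. GI50 values were determined only for compounds selected after an initial single-concentration screen.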

[5] = biological target: CDK4/Cyclin D3 (Homo sapiens, UniProt P11802); test: Inhibition of CDK4/cyclin D3 (unknown origin) after 30 mins in presence of [33P]-gamma-ATP by filter binding assay; assay type: protein-complex assay
[6] = biological target: CDK6/cyclin D1 (Homo sapiens, UniProt Q00534); test: Inhibition of CDK6/cyclin D1 (unknown origin) after 30 mins in presence of [33P]-gamma-ATP by filter binding assay; assay type: protein-complex assay
[7] = test system: Tyrosine-protein kinase ABL1 (Homo sapiens), P00519 [Q252H]; test: Inhibition of partial length human ABL1 Q252H mutant expressed in mammalian expression system at 0.5 uM by KINOMEscan method relative to control
How it was run: (§2)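 Competition binding screen (KINOMEscan) at 0.5 μM; primary binding read out as % of control, lower values indicating stronger interaction.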

[8] = biological target: Serine/threonine-protein kinase ICK (Homo sapiens) (UniProt Q9UPZ9); test: Inhibition of partial length wild type human ICK expressed in mammalian expression system at 0.5 uM by KINOMEscan method relative to control; how it was run: as §2
[9] = test system: MDA-MB-468; test: Growth inhibition of human MDA-MB-468 cells after 48 hrs by MTT assay; assay type: functional; conditions: MDA-MB-468, 48 h; how it was run: as §1
[10] = test system: OVCAR-4; test: Growth inhibition of human OVCAR4 cells after 48 hrs by MTT assay; assay type: functional; conditions: OVCAR-4, 48 h; how it was run: as §1
[11] = Growth inhibition of human HEK293 cells after 48 hrs by MTT assay; assay type: cell-based
[12] = test system: A549; test: Growth inhibition of human A549 cells after 48 hrs by MTT assay; assay type: functional; conditions: A549, 48 h; how it was run: as §1
[13] = test system: HOP-92; test: Growth inhibition of human HOP92 cells after 48 hrs by MTT assay; assay type: functional; conditions: HOP-92, 48 h; how it was run: as §1
[14] = test system: MIA PaCa-2; test: Cell cycle arrest in human MIAPaCa2 cells assessed as accumulation at G2 phase at 1.5 uM after 24 hrs by propidium iodide staining-based flow cytometric method (reference value: 30%); assay type: functional
[15] = test system: MIA PaCa-2; test: Induction of apoptosis in human MIAPaCa2 cells assessed as chromatin condensation in nuclei after 24 hrs by scanning electron microscopy; assay type: functional, cell-based
How it was run: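 Cells exposed to different compound concentrations for 24 h on coverslips, fixed in 2.5% glutaraldehyde in 0.1 M phosphate buffer pH 7.2 (4 °C, 24 h), postfixed in 1% OsO4 4 h, ethanol-dehydrated, critical-point dried with HMDS, gold-coated, imaged at 20 kV.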

[16] = Thermodynamic equilibrium solubility of compound in PBS at pH 7.4 after 5 hrs by shake flask method; assay type: physicochemical; conditions: read-out: Therm_solubility
[17] = Ionization constant, pKa of compound by UV spectrophotometric analysis; assay type: physicochemical
[18] = biological target: Cytochrome P450 2D6 (Homo sapiens, UniProt P10635); test: Inhibition of human CYP2D6 using fluorogenic substrate preincubated with co-factor for 10 mins followed by enzyme-substrate addition by fluorometric method; assay type: ADME
How it was run: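 Cofactor plus test item or vehicle, in triplicate, preincubated 10 min at 37 °C; prewarmed enzyme–substrate mix added and incubated at 37 °C with shaking. Quench: acetonitrile (CYP2C19, CYP3A4) or 0.25 M Tris in 60% methanol (CYP2C9, CYP2D6). Metabolite fluorescence read; % inhibition computed against enzyme controls and enzyme-free blanks.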

[19] = Half life in rat liver microsomes at 100 uM after 30 mins by LC-MS/MS analysis; assay type: ADME, microsome
How it was run: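 Parent loss followed over time to give half-life, with NADPH as cofactor for microsomal phase I metabolism.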

[20] = Elimination half life in BALB/c mouse at 10 mg/kg, po by LC-MS/MS analysis; assay type: ADME, organism-based; conditions: in vivo, read-out: beta t1/2 (converted)
[21] = Cmax in BALB/c mouse at 1 mg/kg, iv by LC-MS/MS analysis; assay type: ADME, organism-based; parameters: dose 1 mg/kg, route intravenous; conditions: in vivo
[22] = AUC (0 to t) in BALB/c mouse at 10 mg/kg, po by LC-MS/MS analysis; assay type: ADME, organism-based; conditions: in vivo
[23] = AUC (0 to infinity) in BALB/c mouse at 10 mg/kg, po by LC-MS/MS analysis; assay type: ADME, organism-based; parameters: dose 10 mg/kg, time infinity, route oral; conditions: in vivo
[24] = Oral bioavailability in BALB/c mouse at 10 mg/kg by LC-MS/MS analysis; assay type: ADME, organism-based; conditions: in vivo
[25] = AUC in Sprague-Dawley rat at 3 mg/kg, po by LC-MS/MS analysis; assay type: ADME, organism-based; conditions: in vivo
[26] = Cmax in Sprague-Dawley rat at 10 mg/kg, po by LC-MS/MS analysis; assay type: ADME, organism-based; parameters: dose 10 mg/kg, route oral; conditions: in vivo
[27] = AUC in Sprague-Dawley rat at 30 mg/kg, po by LC-MS/MS analysis; assay type: ADME, organism-based; conditions: in vivo
[28] = Pancreas to plasma partition coefficient, Kp of the compound in BALB/c mouse at 30 mg/kg, po measured at 1 hr; assay type: ADME, organism-based; conditions: pancreas and plasma
[29] = test system: Liver; test: Drug uptake in BALB/c mouse liver at 30 mg/kg, po after 8 hrs; assay type: ADME, organism-based; conditions: in vivo
[30] = Toxicity in po dosed Swiss albino mouse allografted with Swiss mouse EAC administered for 9 day; assay type: organism-based; conditions: in vivo
[31] = test system: Mus musculus; test: Toxicity in CD1 nude mouse xenografted with human MIAPaCa2 cells assessed as change in body weight at 25 to 50 mg/kg, po qd administered on day 10 to 25 post tumor inoculation; assay type: organism-based; conditions: in vivo
[32] = Apparent permeability across apical to basolateral side in human Caco2 cells after 90 mins by LC-MS/MS analysis; assay type: ADME, cell-based; conditions: Caco-2
How it was run: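 Caco-2 monolayers were grown for 21 days. Test compound in HBSS containing 10 mM HEPES was added to the apical chamber, and samples were taken from both the apical and basolateral chambers.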

[33] = test system: Salmonella typhimurium; test: Mutagenicity in Salmonella typhimurium TA1535 at 50 ug/plate in presence of liver S9 fraction by Ames test; assay type: toxicity; conditions: salmonella enterica subsp. enterica serovar typhimurium
[34] = test system: Salmonella typhimurium; test: Mutagenicity in Salmonella typhimurium TA98 at 50 ug/plate in presence of liver S9 fraction by Ames test; assay type: toxicity; conditions: salmonella enterica subsp. enterica serovar typhimurium

CDK9/cyclin T1, sequence (O60563 whole entry): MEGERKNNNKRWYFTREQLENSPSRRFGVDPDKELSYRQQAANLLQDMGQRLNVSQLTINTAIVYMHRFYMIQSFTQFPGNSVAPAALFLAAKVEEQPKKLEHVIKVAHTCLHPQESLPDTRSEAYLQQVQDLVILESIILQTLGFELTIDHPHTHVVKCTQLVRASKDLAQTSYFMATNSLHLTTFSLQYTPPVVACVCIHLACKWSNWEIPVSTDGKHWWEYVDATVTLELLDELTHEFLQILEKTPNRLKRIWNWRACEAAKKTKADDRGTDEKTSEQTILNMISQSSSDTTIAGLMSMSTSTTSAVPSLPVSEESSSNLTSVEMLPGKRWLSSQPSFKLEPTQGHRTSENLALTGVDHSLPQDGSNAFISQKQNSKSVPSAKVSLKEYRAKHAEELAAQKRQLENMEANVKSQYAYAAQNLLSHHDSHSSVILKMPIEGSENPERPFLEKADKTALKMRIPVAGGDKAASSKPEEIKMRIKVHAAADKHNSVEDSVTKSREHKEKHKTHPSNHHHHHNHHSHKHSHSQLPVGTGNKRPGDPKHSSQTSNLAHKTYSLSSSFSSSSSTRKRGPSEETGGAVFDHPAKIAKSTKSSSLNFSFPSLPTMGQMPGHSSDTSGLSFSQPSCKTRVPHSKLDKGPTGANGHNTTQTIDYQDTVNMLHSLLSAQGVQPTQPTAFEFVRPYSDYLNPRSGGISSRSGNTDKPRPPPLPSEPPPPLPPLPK
CDK9/cyclin T1, sequence (P50750 whole entry): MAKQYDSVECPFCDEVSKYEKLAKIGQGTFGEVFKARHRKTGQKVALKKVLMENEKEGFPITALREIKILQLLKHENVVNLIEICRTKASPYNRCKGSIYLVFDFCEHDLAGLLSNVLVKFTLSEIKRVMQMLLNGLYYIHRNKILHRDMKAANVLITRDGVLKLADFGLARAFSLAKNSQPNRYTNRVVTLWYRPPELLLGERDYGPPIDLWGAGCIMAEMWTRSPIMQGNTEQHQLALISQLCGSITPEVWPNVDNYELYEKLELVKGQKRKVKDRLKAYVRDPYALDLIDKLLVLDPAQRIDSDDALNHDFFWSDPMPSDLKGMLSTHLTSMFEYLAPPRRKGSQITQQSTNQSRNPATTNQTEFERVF
CDK6/cyclin D1, sequence (P24385 whole entry): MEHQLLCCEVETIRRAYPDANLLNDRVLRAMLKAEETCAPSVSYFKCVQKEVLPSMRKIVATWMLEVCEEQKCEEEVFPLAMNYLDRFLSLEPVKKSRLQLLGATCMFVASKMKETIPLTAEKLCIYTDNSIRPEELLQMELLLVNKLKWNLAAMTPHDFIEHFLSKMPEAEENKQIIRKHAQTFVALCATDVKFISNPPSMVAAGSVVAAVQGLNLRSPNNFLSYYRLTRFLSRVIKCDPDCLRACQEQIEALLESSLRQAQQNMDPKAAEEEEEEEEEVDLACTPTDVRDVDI
CDK6/cyclin D1, sequence (Q00534 whole entry): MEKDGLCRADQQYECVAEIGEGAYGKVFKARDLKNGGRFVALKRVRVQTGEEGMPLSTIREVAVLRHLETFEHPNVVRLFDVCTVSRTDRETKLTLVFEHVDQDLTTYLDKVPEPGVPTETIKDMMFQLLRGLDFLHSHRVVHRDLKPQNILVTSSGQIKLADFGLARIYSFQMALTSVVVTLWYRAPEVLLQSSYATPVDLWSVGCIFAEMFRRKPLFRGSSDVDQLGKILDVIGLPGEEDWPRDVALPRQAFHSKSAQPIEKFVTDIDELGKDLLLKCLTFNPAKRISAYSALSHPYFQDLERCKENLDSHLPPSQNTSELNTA
CDK4/Cyclin D3, sequence (P11802 whole entry): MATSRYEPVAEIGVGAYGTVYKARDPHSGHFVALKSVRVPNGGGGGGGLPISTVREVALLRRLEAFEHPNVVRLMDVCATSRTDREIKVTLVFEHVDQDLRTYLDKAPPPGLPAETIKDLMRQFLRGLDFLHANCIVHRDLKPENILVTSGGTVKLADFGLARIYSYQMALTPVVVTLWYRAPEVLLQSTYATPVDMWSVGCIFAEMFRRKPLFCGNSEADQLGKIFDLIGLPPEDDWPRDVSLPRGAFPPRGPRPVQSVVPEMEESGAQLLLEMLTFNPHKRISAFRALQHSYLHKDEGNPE
CDK4/Cyclin D3, sequence (P30281 whole entry, further chain): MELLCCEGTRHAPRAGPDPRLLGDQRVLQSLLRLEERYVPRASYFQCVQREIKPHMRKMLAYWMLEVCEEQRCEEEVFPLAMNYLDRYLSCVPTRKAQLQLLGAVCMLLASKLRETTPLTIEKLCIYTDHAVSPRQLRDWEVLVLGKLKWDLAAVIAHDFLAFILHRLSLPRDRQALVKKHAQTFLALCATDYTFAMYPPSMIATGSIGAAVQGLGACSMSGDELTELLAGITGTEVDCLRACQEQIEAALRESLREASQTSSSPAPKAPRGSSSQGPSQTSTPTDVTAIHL
Cytochrome P450 2D6, sequence (P10635 whole entry): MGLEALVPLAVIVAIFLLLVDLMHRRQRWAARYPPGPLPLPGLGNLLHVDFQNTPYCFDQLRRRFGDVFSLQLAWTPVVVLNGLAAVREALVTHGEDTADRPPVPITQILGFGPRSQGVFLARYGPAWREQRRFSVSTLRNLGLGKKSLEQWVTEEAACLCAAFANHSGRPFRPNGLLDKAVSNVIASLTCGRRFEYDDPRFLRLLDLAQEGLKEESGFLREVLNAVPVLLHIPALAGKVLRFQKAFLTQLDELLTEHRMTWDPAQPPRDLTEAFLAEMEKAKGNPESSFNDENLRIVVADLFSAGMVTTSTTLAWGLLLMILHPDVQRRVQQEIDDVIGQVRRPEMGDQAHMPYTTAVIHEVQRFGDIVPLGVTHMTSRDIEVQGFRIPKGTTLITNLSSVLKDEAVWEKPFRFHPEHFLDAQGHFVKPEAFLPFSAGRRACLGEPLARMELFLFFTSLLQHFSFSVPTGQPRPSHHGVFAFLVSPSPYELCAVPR
Serine/threonine-protein kinase ICK (Homo sapiens), sequence (Q9UPZ9 whole entry): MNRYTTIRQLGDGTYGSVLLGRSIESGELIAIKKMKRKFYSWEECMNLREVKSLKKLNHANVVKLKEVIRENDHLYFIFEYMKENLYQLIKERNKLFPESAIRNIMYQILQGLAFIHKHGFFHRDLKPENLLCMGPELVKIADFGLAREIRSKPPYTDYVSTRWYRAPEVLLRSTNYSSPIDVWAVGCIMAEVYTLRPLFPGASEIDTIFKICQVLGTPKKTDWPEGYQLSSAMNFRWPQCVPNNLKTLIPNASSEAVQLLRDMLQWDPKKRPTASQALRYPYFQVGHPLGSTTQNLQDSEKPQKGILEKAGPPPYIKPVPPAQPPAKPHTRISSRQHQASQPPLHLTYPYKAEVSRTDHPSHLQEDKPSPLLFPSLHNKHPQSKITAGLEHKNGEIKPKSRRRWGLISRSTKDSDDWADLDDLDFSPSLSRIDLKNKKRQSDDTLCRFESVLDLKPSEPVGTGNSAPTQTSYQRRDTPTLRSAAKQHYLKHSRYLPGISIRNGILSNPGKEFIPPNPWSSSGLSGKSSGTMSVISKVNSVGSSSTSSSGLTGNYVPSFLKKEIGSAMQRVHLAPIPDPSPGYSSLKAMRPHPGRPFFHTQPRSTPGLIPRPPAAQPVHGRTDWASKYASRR

## CN1CC[C@H](c2c(O)cc(O)c3c(=O)cc(/C=C/c4c(Cl)cccc4Cl)oc23)[C@H](O)C1
[1]
  inhibition of growth at 10 µM: 84%
[2]
  IC50: 0.0155 to 0.016 µM
[3]
  IC50: 0.0019 µM
[4]
  GI50: 7 µM
[5]
  IC50: 0.0225 µM
[6]
  IC50: 0.045 µM
[7]
  inhibition: > 98%
[8]
  inhibition: > 98%
[9]
  GI50: 4 µM
[10]
  GI50: 9 µM
[11]
  GI50 at 48 h: 22 µM
[12]
  GI50: 4 µM
[13]
  GI50: 3 µM
[14]
  Activity: 19%
[15]
  Activity: Active
[16]
  solubility thermodynamic at 5 h: 2.29 µg/mL (≈ 4.95 µM)
[17]
  pKa: 5.4
[18]
  IC50: > 20 µM
[19]
  half-life at 100 µM: > 0.5 h
[20]
  half-life: 4.65 h
[21]
  Cmax: 677 nM
[22]
  AUC(0-t): 4.5 µM·h
[23]
  AUC(0-inf): 4.4 µM·h
[24]
  bioavailability: 70.7%
[25]
  AUC: 1.44 µM·h
[26]
  Cmax: 900 nM
[27]
  AUC: 15.9 µM·h
[28]
  Kp at 1 h: 24.4
[29]
  Drug uptake: Active
[30]
  MTD at 216 h: 100 mg/kg
[31]
  Activity: Non-Toxic
[32]
  Papp A→B at 1.5 h: 2.1 ×10⁻⁶ cm/s
[33]
  Activity: Non-Toxic
[34]
  Activity: Non-Toxic
